Tested on: Fibroblast
Test: Multiplex assay against human fibroblast
Assay type: toxicity, cell-based
Outline: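 Values for tubulin, mitochondrial-mass and membrane-permeability phenotypes are per cents of cells with healthy nuclei. These cells were identified by CellPathfinder machine-learning gating of live cells that had been stained at seeding with Hoechst33342, BioTracker Green Microtubule Cytoskeleton Dye, MitoTracker Red and Annexin V Alexa Fluor 680 and imaged on a CQ1 microscope at 37°C and 5% CO2 after compound addition. The gating first set Hoechst high-intensity objects apart from normal cells, then split normal cells into healthy, pyknosed or fragmented nuclei, and pyknosed cells into mitotic or apoptotic.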

[1] = 12 h, 1 µM, compound concentration 1 uM, replicate 1
[2] = 12 h, 1 µM, compound concentration 1 uM, replicate 2
[3] = 12 h, 10 µM, compound concentration 10 uM, replicate 1
[4] = 12 h, 10 µM, compound concentration 10 uM, replicate 2
[5] = 24 h, 1 µM, compound concentration 1 uM, replicate 1
[6] = 24 h, 1 µM, compound concentration 1 uM, replicate 2
[7] = 24 h, 10 µM, compound concentration 10 uM, replicate 1
[8] = 24 h, 10 µM, compound concentration 10 uM, replicate 2

O=C(Nc1cccnn1)N1CCC(=Cc2cccc(Oc3ccc(C(F)(F)F)cn3)c2)CC1
Population Apoptotic (%) [1]: 59%
Population Fragmented Nuclei (%) [1]: 24%
Population Healthy Nuclei (%) [1]: 56%
Population Hoechst High Intensity Objects (%) [1]: 10%
Population Membrane Permeable-Phenotype (%) [1]: 20%
Population Mitochondria Different-Phenotype (%) [1]: 10%
Population Normal (%) [1]: 89%
Population Pyknosed Nuclei (%) [1]: 18%
Population Tubulin-Different-Phenotype (%) [1]: 28%
Total Cell Count [1]: 217
Population Apoptotic (%) [2]: 60%
Population Fragmented Nuclei (%) [2]: 71%
Population Healthy Nuclei (%) [2]: 17%
Population Hoechst High Intensity Objects (%) [2]: 44%
Population Membrane Permeable-Phenotype (%) [2]: 25%
Population Mitochondria Different-Phenotype (%) [2]: 0%
Population Mitotic Cells (%) [2]: 40%
Population Normal (%) [2]: 55%
Population Pyknosed Nuclei (%) [2]: 10%
Population Tubulin-Different-Phenotype (%) [2]: 25%
Total Cell Count [2]: 83
Population Apoptotic (%) [3]: 73%
Population Fragmented Nuclei (%) [3]: 34%
Population Healthy Nuclei (%) [3]: 52%
Population Hoechst High Intensity Objects (%) [3]: 14%
Population Membrane Permeable-Phenotype (%) [3]: 6%
Population Mitochondria Different-Phenotype (%) [3]: 5%
Population Mitotic Cells (%) [3]: 26%
Population Normal (%) [3]: 85%
Population Pyknosed Nuclei (%) [3]: 13%
Population Tubulin-Different-Phenotype (%) [3]: 7%
Total Cell Count [3]: 170
Population Apoptotic (%) [4]: 25%
Population Fragmented Nuclei (%) [4]: 50%
Population Healthy Nuclei (%) [4]: 37%
Population Hoechst High Intensity Objects (%) [4]: 24%
Population Membrane Permeable-Phenotype (%) [4]: 12%
Population Mitochondria Different-Phenotype (%) [4]: 12%
Population Mitotic Cells (%) [4]: 75%
Population Normal (%) [4]: 75%
Population Pyknosed Nuclei (%) [4]: 12%
Population Tubulin-Different-Phenotype (%) [4]: 4%
Total Cell Count [4]: 85
Population Apoptotic (%) [5]: 72%
Population Fragmented Nuclei (%) [5]: 28%
Population Healthy Nuclei (%) [5]: 58%
Population Hoechst High Intensity Objects (%) [5]: 6%
Population Membrane Permeable-Phenotype (%) [5]: 9%
Population Mitochondria Different-Phenotype (%) [5]: 12%
Population Mitotic Cells (%) [5]: 27%
Population Normal (%) [5]: 93%
Population Pyknosed Nuclei (%) [5]: 13%
Population Tubulin-Different-Phenotype (%) [5]: 27%
Total Cell Count [5]: 238
Population Apoptotic (%) [6]: 60%
Population Fragmented Nuclei (%) [6]: 60%
Population Healthy Nuclei (%) [6]: 28%
Population Hoechst High Intensity Objects (%) [6]: 42%
Population Membrane Permeable-Phenotype (%) [6]: 23%
Population Mitochondria Different-Phenotype (%) [6]: 23%
Population Mitotic Cells (%) [6]: 40%
Population Normal (%) [6]: 57%
Population Pyknosed Nuclei (%) [6]: 11%
Population Tubulin-Different-Phenotype (%) [6]: 38%
Total Cell Count [6]: 78
Population Apoptotic (%) [7]: 65%
Population Fragmented Nuclei (%) [7]: 28%
Population Healthy Nuclei (%) [7]: 57%
Population Hoechst High Intensity Objects (%) [7]: 18%
Population Membrane Permeable-Phenotype (%) [7]: 1%
Population Mitochondria Different-Phenotype (%) [7]: 2%
Population Mitotic Cells (%) [7]: 35%
Population Normal (%) [7]: 81%
Population Pyknosed Nuclei (%) [7]: 13%
Population Tubulin-Different-Phenotype (%) [7]: 2%
Total Cell Count [7]: 179
Population Apoptotic (%) [8]: 33%
Population Fragmented Nuclei (%) [8]: 51%
Population Healthy Nuclei (%) [8]: 38%
Population Hoechst High Intensity Objects (%) [8]: 23%
Population Membrane Permeable-Phenotype (%) [8]: 12%
Population Mitochondria Different-Phenotype (%) [8]: 8%
Population Mitotic Cells (%) [8]: 66%
Population Normal (%) [8]: 76%
Population Pyknosed Nuclei (%) [8]: 9%
Population Tubulin-Different-Phenotype (%) [8]: 20%
Total Cell Count [8]: 81
